Source: PubChem BioAssay AID623912 (Johns Hopkins Ion Channel Center, 2012)
The source made the active and inactive calls.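 The calls were made as follows: active = peak KCNK3 inhibition above a set limit at some dose, plus a fitted dose-response curve; inactive = no KCNK3 inhibition, or no dose-response curve.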

Target: Potassium channel subfamily K member 3 (Rattus norvegicus) (UniProt O54912)
Assay: KCNK3 off-target potassium flux block – cell-based, FluxOR thallium flux, CRC set 2, selectivity assay for KCNK9 inhibitor project, SAR follow-up (AID 623912)
Settings: KCNK3-expressing cells, FluxOR thallium flux fluorescence; for flux ratio, lower = inhibition: at 3 µM (top of the series)
Summary of the method: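 read-out basis = IC50 from normalized flux signal | assay system = induced KCNK3-expressing CHO cells | probe or stimulus = Tl+/K+ sulfate stimulus buffer (5x stock) | times = dye 90 min, compound 20 min, both room temperature | signal = thallium flux fluorescence with FluxOR thallium-sensitive dye, kinetic reading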

Sequence of Potassium channel subfamily K member 3 (Rattus norvegicus) (O54912 whole entry, looked up): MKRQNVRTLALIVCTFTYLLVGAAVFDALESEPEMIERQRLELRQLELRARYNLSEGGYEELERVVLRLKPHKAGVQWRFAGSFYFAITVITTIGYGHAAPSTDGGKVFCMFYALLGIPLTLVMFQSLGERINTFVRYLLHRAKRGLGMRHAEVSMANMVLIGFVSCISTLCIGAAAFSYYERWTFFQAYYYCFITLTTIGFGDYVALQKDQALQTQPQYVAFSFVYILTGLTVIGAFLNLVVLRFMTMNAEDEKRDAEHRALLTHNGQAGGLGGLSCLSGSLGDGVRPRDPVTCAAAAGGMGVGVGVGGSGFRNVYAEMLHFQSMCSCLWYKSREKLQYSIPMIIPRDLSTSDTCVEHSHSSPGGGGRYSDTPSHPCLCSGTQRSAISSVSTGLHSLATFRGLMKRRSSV

IC50 [µM] | flux ratio, lower = inhibition | Compound
0.042 |  | COc1ccccc1NC(=O)c1cccc(NC(=O)c2ccccc2C(F)(F)F)c1
1.29 |  | COc1cccc(-c2n[nH]c(=S)n2C(C)C2CC3CCC2C3)c1 (centres undefined)
0.07 |  | CC(NC(=O)c1ccco1)C1CC2CCC1C2 (centres undefined)
0.039 |  | CCOc1ccccc1NC(=O)c1cccc(NC(=O)c2cccc(Cl)c2)c1
0.114 |  | CCOc1ccccc1NC(=O)c1cccc(NC(=O)c2ccccc2OC(F)(F)F)c1
0.147 |  | O=C(Nc1cccc(NC(=O)c2cccc(C(F)(F)F)c2)c1)c1ccccc1
0.491 |  | CCOc1cccc(NC(=O)c2cccc(NC(=O)C3CCCC3)c2)c1
 | inactive | Cc1cccc(-c2n[nH]c(=S)n2C(C)C2CC3CCC2C3)c1 (centres undefined)
0.073 |  | COc1ccccc1C(=O)Nc1cccc(NC(=O)c2ccccc2C)c1
 | inactive | COc1cccc(Cc2n[nH]c(=S)n2C(C)C2CC3CCC2C3)c1 (centres undefined)
 | inactive | CC(C1CC2CCC1C2)n1c(C2CCOC2)n[nH]c1=S (centres undefined)
0.002 |  | CCOc1ccccc1C(=O)Nc1cccc(NC(=O)c2ccccc2C(F)(F)F)c1
1.38 |  | Cc1cccc(NC(=O)c2ccccc2NC(=O)c2ccccc2)c1
0.004 |  | COc1ccccc1C(=O)Nc1cccc(NC(=O)c2ccccc2OC(F)(F)F)c1
0.298 |  | CC(C1CC2CCC1C2)n1c(-c2ccoc2)n[nH]c1=S (centres undefined)
0.606 |  | S=c1[nH]nc(-c2ccco2)n1CC1CCCCC1

Further lines, the compound ahead of its results:

Compound | IC50 [µM] | flux ratio, lower = inhibition
CCOc1ccccc1NC(=O)c1cccc(C(=O)NC2CCCC2)c1 | 0.342 | 
Cc1cccc(C(=O)Nc2cccc(NC(=O)c3ccccc3)c2)c1 | 0.0963 | 
CCOc1ccccc1NC(=O)c1cccc(NC(=O)c2cccc(OC)c2)c1 | 0.005 | 
CC(C1CC2CCC1C2)n1c(SCc2ccccc2)nnc1-c1ccco1 (centres undefined) | 1.66 | 
CN(C)c1ccc(C(=O)Nc2cccc(NC(=O)c3ccccc3)c2)cc1 | 0.259 | 
CC(C1CC2CCC1C2)n1cnnc1-c1ccco1 (centres undefined) | 0.018 | 
O=C(Nc1cccc(NC(=O)c2ccccc2Cl)c1)c1ccccc1 | 0.311 | 
CCOc1ccccc1C(=O)Nc1cccc(NC(=O)c2ccccc2OC)c1 | 0.002 | 
CC(C)c1ccccc1C(=O)Nc1cccc(NC(=O)c2ccccc2OC(F)(F)F)c1 | 0.011 | 
O=C(Nc1cccc(NC(=O)c2ccc(Cl)cc2)c1)c1ccccc1 |  | inactive
CCOc1ccccc1NC(=O)c1cccc(NC(=O)c2ccccc2Cl)c1 | 0.0839 | 
CC(C1CC2CCC1C2)n1c(SC(F)F)nnc1-c1ccco1 (centres undefined) |  | inactive
CC(C1CC2CCC1C2)n1c(-c2ccsc2)n[nH]c1=S (centres undefined) |  | inactive
CC(C1CC2CCC1C2)n1c(-c2ccccc2Cl)n[nH]c1=S (centres undefined) | 2.05 | 
Cc1cccc(C(=O)Nc2cccc(NC(=O)c3cccs3)c2)c1 | 0.003 | 
Cc1cccc(C(=O)Nc2ccc(C(=O)Nc3ccccc3)cc2)c1 | 0.183 | 
Cc1ccc(C(=O)Nc2cccc(NC(=O)c3ccccc3)c2)cc1 |  | inactive
CCOc1ccccc1NC(=O)c1cccc(NC(=O)c2ccccc2OC)c1 | 0.00653 | 
CCOc1ccccc1NC(=O)c1cccc(NC(=O)C2CCOC2)c1 (centres undefined) | 1.33 | 

Compound | IC50 [µM] | flux ratio, lower = inhibition
COc1ccccc1C(=O)Nc1cccc(NC(=O)c2cccc(C)c2)c1 | 0.011 | 
Cc1ccc(-c2n[nH]c(=S)n2C(C)C2CC3CCC2C3)cc1 (centres undefined) | 0.77 | 
O=C(Nc1cccc(NC(=O)c2ccccc2C(F)(F)F)c1)c1ccccc1 | 0.13 | 
CC(C1CC2CCC1C2)n1c(-c2ccccc2)n[nH]c1=S (centres undefined) | 0.403 | 
Cc1cccc(C(=O)Nc2cccc(NC(=O)c3ccccc3OC(F)(F)F)c2)c1 | 0.0285 | 
Cc1ccccc1-c1n[nH]c(=S)n1C(C)C1CC2CCC1C2 (centres undefined) | 0.912 | 
CCOc1ccccc1NC(=O)c1cccc(NC(=O)CC2CCCC2)c1 | 0.161 | 
COc1ccccc1NC(=O)c1cccc(NC(=O)CC2CCCC2)c1 | 0.086 | 
CCOc1ccccc1NC(=O)c1cccc(NC(=O)CC2CCCCC2)c1 | 0.217 | 
CC(C)(C)c1ccc(C(=O)Nc2cccc(NC(=O)c3ccccc3)c2)cc1 |  | inactive
CCOc1ccccc1C(=O)Nc1cccc(NC(=O)c2cccc(C)c2)c1 | 0.00746 | 
CC(C1CC2CCC1C2)n1c(SCC#N)nnc1-c1cccs1 (centres undefined) |  | inactive
CC(C)Oc1ccccc1C(=O)Nc1cccc(NC(=O)c2ccccc2OC(F)(F)F)c1 | 0.001 | 
CC(C1CC2CCC1C2)n1c(-c2cccnc2)n[nH]c1=S (centres undefined) | 1.02 | 
CC(c1cccc2ccccc12)n1c(-c2ccco2)n[nH]c1=S (centres undefined) | 0.561 | 
S=c1[nH]nc(-c2ccco2)n1C1CC2CCC1C2 (centres undefined) | 0.037 | 
Cc1cccc(C(=O)Nc2cccc(NC(=O)c3ccccc3C(F)(F)F)c2)c1 |  | inactive
CCOc1ccccc1NC(=O)c1cccc(NC(=O)c2cccc(C(F)(F)F)c2)c1 | 0.232 | 
Cc1cccc(C(=O)Nc2cccc(NC(=O)c3ccc(C(C)(C)C)cc3)c2)c1 | 0.184 | 
